# Legend:
# [1] = biological target: T1, Estrogen receptor (Homo sapiens) (UniProt P03372); assay: Agonist activity at ERalpha expressed in HEK293 cells at 10 uM after 24 hrs by luciferase reporter gene assay relative to 3,17-beta-estradiol; type: functional, cell-based
# T1 sequence (whole entry): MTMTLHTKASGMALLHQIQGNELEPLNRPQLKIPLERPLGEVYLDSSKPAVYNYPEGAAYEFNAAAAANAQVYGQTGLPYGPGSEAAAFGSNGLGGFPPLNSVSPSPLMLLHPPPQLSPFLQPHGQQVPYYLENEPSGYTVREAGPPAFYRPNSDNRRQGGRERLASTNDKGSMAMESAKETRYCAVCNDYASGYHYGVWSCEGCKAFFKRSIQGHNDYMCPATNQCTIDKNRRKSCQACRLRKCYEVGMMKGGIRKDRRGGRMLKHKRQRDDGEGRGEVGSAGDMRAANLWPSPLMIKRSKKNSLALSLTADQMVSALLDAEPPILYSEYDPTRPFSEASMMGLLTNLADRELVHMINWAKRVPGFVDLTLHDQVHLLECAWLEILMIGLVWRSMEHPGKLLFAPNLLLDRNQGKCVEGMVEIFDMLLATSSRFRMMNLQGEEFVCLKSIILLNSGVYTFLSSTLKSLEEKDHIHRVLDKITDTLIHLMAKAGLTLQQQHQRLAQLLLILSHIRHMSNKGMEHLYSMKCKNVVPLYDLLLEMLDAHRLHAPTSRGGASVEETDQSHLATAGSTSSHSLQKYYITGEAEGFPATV
# In short: (§1)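 HEK293 cells (no endogenous ER) in phenol-free DMEM with 5% delipidated FBS were transfected for 4 h with 5 ng ERα or ERβ expression vector, 75 ng pERE2TATA-LUC reporter and 20 ng pCMVβ. Cells then received 10 μM compound, 10 nM E2 or vehicle (0.1% v/v) for 24 h. Luciferase was normalized to β-galactosidase and expressed as 100% × (test − vehicle)/(E2 − vehicle). Values are means of at least three independent transfections.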
# [2] = biological target: Estrogen receptor beta (Homo sapiens) (UniProt Q92731); assay: Agonist activity at ERbeta expressed in HEK293 cells at 10 uM after 24 hrs by luciferase reporter gene assay relative to 3,17-beta-estradiol; type: functional, cell-based; in short: as §1
# [3] = species on record: Homo sapiens; assay: Selectivity ratio of relative binding affinity for human ERalpha to relative binding affinity for human ERbeta
# In short: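 COS-1 cells in DMEM with 10% delipidated FBS were transfected for 24 h with human ERα or ERβ vector (pSG5-hERα/β). Cells were washed, lysed in 0.5 M NaOH at 56 °C for 15 min and counted by scintillation, with nonspecific binding subtracted.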
# Sequence of Estrogen receptor beta (Homo sapiens) (Q92731 whole entry): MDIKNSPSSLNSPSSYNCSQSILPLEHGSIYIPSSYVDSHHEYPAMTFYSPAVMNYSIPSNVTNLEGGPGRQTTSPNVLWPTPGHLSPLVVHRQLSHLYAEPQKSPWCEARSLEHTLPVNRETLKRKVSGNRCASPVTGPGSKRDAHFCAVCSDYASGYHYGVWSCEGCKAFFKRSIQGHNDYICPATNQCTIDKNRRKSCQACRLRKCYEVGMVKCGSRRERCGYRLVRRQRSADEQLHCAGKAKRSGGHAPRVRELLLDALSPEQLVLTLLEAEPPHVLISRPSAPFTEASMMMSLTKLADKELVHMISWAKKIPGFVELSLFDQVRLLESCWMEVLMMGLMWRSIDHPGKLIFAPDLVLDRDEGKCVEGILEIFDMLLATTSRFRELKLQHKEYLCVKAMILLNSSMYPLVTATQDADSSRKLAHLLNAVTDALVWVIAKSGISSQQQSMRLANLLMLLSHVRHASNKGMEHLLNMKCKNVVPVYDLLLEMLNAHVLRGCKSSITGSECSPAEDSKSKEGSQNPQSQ
SMILES,Activity [1],Activity [2],Ratio [3]
Oc1ccc(CC2CC(CCc3ccccc3)=NO2)cc1 (stereo not given),105%,42.4%,
Oc1ccccc1CCC1=NOC(Cc2ccc(F)cc2)C1 (stereo not given),11.1%,-2.4%,
O=C(CCCc1ccc(O)c(O)c1)CC(O)Cc1ccc(O)cc1 (racemic),0.5%,-0.6%,
O=C(CCCc1ccc(O)c(O)c1)CC(O)Cc1ccccc1 (racemic),-0.5%,-0.8%,
O=C(CCCc1ccc(O)cc1)CC(O)Cc1ccccc1 (racemic),105%,82.3%,11
O=C(CCCc1ccccc1)CC(O)Cc1ccc(O)cc1 (racemic),16%,2.4%,
O=C(CCc1cccc(O)c1)CC(O)CCc1ccccc1 (racemic),87.3%,48.1%,106
O=C(CCc1ccccc1O)CC(O)CCc1ccccc1 (racemic),4%,1.1%,
O=C(CCc1ccccc1O)CC(O)Cc1ccccc1 (racemic),45.2%,5.1%,
"Oc1ccc(CCCC2=NOC(Cc3ccccc3)C2)cc1 (single isomer, unassigned)",75.1%,19.8%,
"Oc1ccccc1CCC1=NOC(CCc2ccccc2)C1 (single isomer, unassigned)",4.5%,4.2%,
"Oc1ccccc1CCC1=NOC(Cc2ccccc2)C1 (single isomer, unassigned)",39.7%,30.5%,
"c1ccc(CCC2=NOC(Cc3ccccc3)C2)cc1 (single isomer, unassigned)",38.2%,1.3%,
"c1ccc(CCC2=NOC(c3ccccc3)C2)cc1 (single isomer, unassigned)",11.2%,8.1%,
"Oc1ccc(CCC2=NOC(Cc3ccccc3)C2)cc1 (single isomer, unassigned; 3a)",,,6
"Oc1ccc(CCC2=NOC(Cc3ccccc3)C2)cc1 (single isomer, unassigned; 3b)",24.3%,41.5%,0.5

SMILES,Activity [1],Activity [2],Ratio [3]
"Oc1ccc(CC2CC(CCCc3ccccc3)=NO2)cc1 (single isomer, unassigned; 25b)",97.2%,17%,
"Oc1ccc(CCCC2=NOC(Cc3ccccc3)C2)cc1O (single isomer, unassigned; 27b)",2.1%,-1.3%,
"CC1(c2ccccc2)CC(CCc2ccccc2)=NO1 (single isomer, unassigned; 36b)",10.9%,-7.3%,
"CC1(c2ccccc2)CC(CCc2ccccc2O)=NO1 (single isomer, unassigned; 37a)",11.8%,-0.4%,
"CC1(c2ccccc2)CC(CCc2cccc(O)c2)=NO1 (single isomer, unassigned; 38a)",21.6%,0.5%,
"CC1(c2ccccc2)CC(CCc2cccc(O)c2)=NO1 (single isomer, unassigned; 38b)",7.1%,-2.9%,
"CC1(c2ccccc2)CC(CCc2ccc(O)cc2)=NO1 (single isomer, unassigned; 39b)",18.7%,37.4%,
Oc1ccccc1CCC1=NOC(CCc2ccccc2)C1 (stereo in doubt; 16b),21.8%,2.6%,
Oc1cccc(CCC2=NOC(CCc3ccccc3)C2)c1 (stereo in doubt; 17a),8.3%,2.6%,
Oc1ccc(CCCC2=NOC(Cc3ccccc3)C2)cc1 (stereo in doubt; 24a),154%,78.2%,
Oc1ccc(CCCC2=NOC(Cc3ccc(O)cc3)C2)cc1 (stereo in doubt; 26a),14.4%,-0.9%,
O=C(CCCc1ccc(O)cc1)CC(O)Cc1ccc(O)cc1 (stereo in doubt; 32b),2.8%,-1.6%,
c1ccc(CCCC2=NOC(c3ccccc3)C2)cc1 (stereo in doubt; 43a),,-3.1%,
Oc1ccc(CCCC2=NOC(c3cccc(O)c3)C2)cc1 (stereo in doubt; 47b),27.6%,7.2%,
O=C(CCCc1ccccc1)CC(O)c1ccccc1 (stereo in doubt; 48a),,,0.7
O=C(CCCc1ccc(O)cc1)CC(O)Cc1ccc(O)cc1 (stereo in doubt; form 2),15.4%,1.8%,

# Now from value to compound:
Activity [1],Activity [2],Ratio [3],SMILES
43.9%,-0.4%,,c1ccc(CCC2=NOC(CCc3ccccc3)C2)cc1 (stereo not given)
28.1%,5.1%,,c1ccc(CCCC2=NOC(Cc3ccccc3)C2)cc1 (stereo not given)
90.9%,103%,8,CC(O)(CC(=O)CCCc1ccc(O)cc1)c1ccccc1 (racemic)
83.3%,15.1%,2,CC(O)(CC(=O)CCCc1ccccc1)c1ccccc1 (racemic)
80.3%,116%,,CC(O)(CC(=O)CCc1ccc(O)cc1)c1ccccc1 (racemic)
52.1%,38.4%,,CC(O)(CC(=O)CCc1ccccc1)c1ccccc1 (racemic)
69.5%,15.5%,1.5,CC1(c2ccccc2)CC(CCCc2ccccc2)=NO1 (racemic)
46.8%,10.1%,0.3,O=C(CCc1ccc(O)cc1)CC(O)CCc1ccccc1 (racemic)
28.6%,21.2%,,O=C(CCc1ccc(O)cc1)CC(O)Cc1ccc(F)cc1 (racemic)
55%,107%,0.2,O=C(CCc1ccc(O)cc1)CC(O)Cc1ccccc1 (racemic)
51.4%,6.1%,,O=C(CCc1ccccc1)CC(O)Cc1ccc(O)cc1 (racemic)
21.6%,11.1%,,O=C(CCc1ccccc1O)CC(O)Cc1ccc(F)cc1 (racemic)
28.9%,7.4%,,"Fc1ccc(CC2CC(CCc3ccccc3)=NO2)cc1 (single isomer, unassigned)"
49.3%,43.5%,,"O=C(CCCc1ccc(O)cc1)CC(O)c1cccc(O)c1 (single isomer, unassigned)"
59.3%,28.2%,5,"O=C(CCCc1ccccc1)CC(O)c1ccccc1 (single isomer, unassigned)"
25.3%,2.8%,,"O=C(CCc1ccccc1)CC(O)c1ccccc1 (single isomer, unassigned)"
62.8%,15.4%,,"Oc1ccc(CCC2=NOC(CCc3ccccc3)C2)cc1 (single isomer, unassigned)"
5.7%,4.4%,,"Oc1ccc(CCC2=NOC(Cc3ccc(F)cc3)C2)cc1 (single isomer, unassigned)"
13.6%,10.6%,,"Oc1ccc(CCCC2=NOC(Cc3ccc(O)cc3)C2)cc1 (single isomer, unassigned)"
32.9%,-0.9%,,"Oc1ccc(CCCC2=NOC(c3cccc(O)c3)C2)cc1 (single isomer, unassigned)"
3%,3.6%,,"Oc1cccc(CCC2=NOC(CCc3ccccc3)C2)c1 (single isomer, unassigned)"
67.1%,4.7%,,"Oc1ccc(CC2CC(CCCc3ccccc3)=NO2)cc1 (single isomer, unassigned; 25a)"
0.3%,1.3%,,"Oc1ccc(CCCC2=NOC(Cc3ccccc3)C2)cc1O (single isomer, unassigned; 27a)"
1.7%,-1.1%,,"Oc1ccc(CC2CC(CCCc3ccc(O)c(O)c3)=NO2)cc1 (single isomer, unassigned; 28a)"
1.4%,-0.7%,,"Oc1ccc(CC2CC(CCCc3ccc(O)c(O)c3)=NO2)cc1 (single isomer, unassigned; 28b)"
8.1%,-20%,,"CC1(c2ccccc2)CC(CCc2ccccc2)=NO1 (single isomer, unassigned; 36a)"
21.7%,30%,,"CC1(c2ccccc2)CC(CCc2ccccc2O)=NO1 (single isomer, unassigned; 37b)"
39.7%,18%,,"CC1(c2ccccc2)CC(CCc2ccc(O)cc2)=NO1 (single isomer, unassigned; 39a)"
15.8%,0.8%,,Oc1ccc(CCC2=NOC(CCc3ccccc3)C2)cc1 (stereo in doubt; 18b)
87.4%,108%,,O=C(CCCc1ccc(O)cc1)CC(O)Cc1ccc(O)cc1 (stereo in doubt; form 1)

# Reference: ChEMBL document CHEMBL1157808, “Synthesis and biological evaluation of phenolic 4,5-dihydroisoxazoles and 3-hydroxy ketones as estrogen receptor alpha and beta agonists” (Bioorg Med Chem, 2010)
